ChEMBL document CHEMBL2163274, “Heterocyclic methylsulfone hydroxamic acid LpxC inhibitors as Gram-negative antibacterial agents” (Bioorg Med Chem Lett, 2012)
Converted amounts (≈) assume the structure as drawn.

Legend:
Pseudomonas aeruginosa [1] = assay: Antibacterial activity against Pseudomonas aeruginosa PA7; type: functional
How it was run: (§1)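 MIC in µg/ml against P. aeruginosa strains with fully functioning efflux pumps. PAO1 is wild type and efflux pump competent.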

Pseudomonas aeruginosa [2] = assay: Antibacterial activity against quinolone-resistant Pseudomonas aeruginosa PA3060; type: functional
How it was run: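 MIC (µg/ml) against quinolone-resistant P. aeruginosa PA-3060, run alongside efflux-competent strains PAO1 and PA-7 and the multi-efflux-pump knockout PA-3919. Some analogs were tested as racemates.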

[3] = Lipophilicity, log D of the compound at pH 7.4; type: physicochemical; conditions: buffer
Pseudomonas aeruginosa [4] = assay: Antibacterial activity against multi efflux pump knock out Pseudomonas aeruginosa PA3919; type: functional
How it was run: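 MIC in µg/ml against P. aeruginosa PA-3919, which lacks multiple efflux pumps. The strain is used to tell whether a compound is a substrate of these pumps.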

[5] = target: T1, UDP-3-O-acyl-N-acetylglucosamine deacetylase (Pseudomonas aeruginosa, UniProt B5ATN6); assay: Inhibition of Pseudomonas aeruginosa LpxC
T1 sequence (B5ATN6 whole entry): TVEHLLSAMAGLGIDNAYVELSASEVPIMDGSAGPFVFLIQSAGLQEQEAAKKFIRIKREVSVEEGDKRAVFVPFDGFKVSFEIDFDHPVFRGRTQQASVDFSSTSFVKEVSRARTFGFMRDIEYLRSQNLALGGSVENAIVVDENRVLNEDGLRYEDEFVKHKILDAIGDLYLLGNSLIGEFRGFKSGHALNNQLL

Pseudomonas aeruginosa [6] = assay: Antibacterial activity against Pseudomonas aeruginosa PAO1; type: functional; how it was run: as §1
Pseudomonas aeruginosa [7] = assay: Antibacterial activity against Pseudomonas aeruginosa; type: functional
Escherichia coli = assay: Antibacterial activity against Escherichia coli; type: functional
Klebsiella pneumoniae = assay: Antibacterial activity against Klebsiella pneumoniae; type: functional
Acinetobacter baumannii = assay: Antibacterial activity against Acinetobacter baumannii; type: functional
[8] = Fraction unbound in human plasma; type: ADME, cell-free

Compound | MIC (Pseudomonas aeruginosa [1]) | MIC (Pseudomonas aeruginosa [2]) | logD [3] | MIC (Pseudomonas aeruginosa [4]) | IC50 [5] | MIC (Pseudomonas aeruginosa [6]) | MIC90 (Pseudomonas aeruginosa [7]) | MIC90 (Escherichia coli) | MIC90 (Klebsiella pneumoniae) | MIC90 (Acinetobacter baumannii) | fraction unbound [8]
C[C@@](CCc1ccc(-c2ccccc2)cc1)(C(=O)NO)S(C)(=O)=O | 1 µg/mL (≈ 2.88 µM) | 1 µg/mL (≈ 2.88 µM) | 2.24 |  |  |  |  |  |  |  | 
C[C@@](CCn1ccc(-c2ccccc2)cc1=O)(C(=O)NO)S(C)(=O)=O | 1 µg/mL (≈ 2.74 µM) | 2 µg/mL (≈ 5.49 µM) | 0.8 | 0.06 µg/mL (≈ 0.165 µM) |  |  |  |  |  |  | 
C[C@@](CCn1cc(-c2cccc(Cl)c2Cl)nn1)(C(=O)NO)S(C)(=O)=O | 4 µg/mL (≈ 9.82 µM) | 4 µg/mL (≈ 9.82 µM) |  | < 0.06 µg/mL | 1.95 nM | 2 µg/mL (≈ 4.91 µM) |  |  |  |  | 
COc1ccc(-c2cn(CC[C@](C)(C(=O)NO)S(C)(=O)=O)nn2)c(Cl)c1 | 8 µg/mL (≈ 19.9 µM) | 8 µg/mL (≈ 19.9 µM) |  | 0.125 µg/mL (≈ 0.31 µM) | 4.71 nM | 8 µg/mL (≈ 19.9 µM) |  |  |  |  | 
C[C@@](CCn1cc(-c2cccc(F)c2F)nn1)(C(=O)NO)S(C)(=O)=O | 4 µg/mL (≈ 10.7 µM) | 8 µg/mL (≈ 21.4 µM) |  | 0.125 µg/mL (≈ 0.334 µM) | 8.08 nM | 4 µg/mL (≈ 10.7 µM) |  |  |  |  | 
COc1ccc(-c2cc(CC[C@](C)(C(=O)NO)S(C)(=O)=O)no2)c(F)c1 | 0.5 µg/mL (≈ 1.29 µM) | 1 µg/mL (≈ 2.59 µM) |  | 0.125 µg/mL (≈ 0.323 µM) | 2.32 nM | 0.5 µg/mL (≈ 1.29 µM) |  |  |  |  | 
COc1ccc(-c2cc(CC[C@](C)(C(=O)NO)S(C)(=O)=O)on2)c(F)c1 | 2 µg/mL (≈ 5.18 µM) | 2 µg/mL (≈ 5.18 µM) | 1.23 | < 0.06 µg/mL | 4.4 nM | 1 µg/mL (≈ 2.59 µM) | 4 µg/mL (≈ 10.4 µM) | 4 µg/mL (≈ 10.4 µM) | 8 µg/mL (≈ 20.7 µM) | 32 µg/mL (≈ 82.8 µM) | 0.072
COc1cccc(-c2cc(CC[C@](C)(C(=O)NO)S(C)(=O)=O)on2)c1F | 4 µg/mL (≈ 10.4 µM) | 8 µg/mL (≈ 20.7 µM) |  | < 0.06 µg/mL | 5.32 nM | 2 µg/mL (≈ 5.18 µM) |  |  |  |  | 
C[C@@](CCc1cc(-c2ccccc2)on1)(C(=O)NO)S(C)(=O)=O | 0.5 µg/mL (≈ 1.48 µM) | 1 µg/mL (≈ 2.96 µM) | 1.31 | < 0.06 µg/mL | 0.511 nM | 0.5 µg/mL (≈ 1.48 µM) | 2 µg/mL (≈ 5.91 µM) | 4 µg/mL (≈ 11.8 µM) | 32 µg/mL (≈ 94.6 µM) | > 32 µg/mL | 0.016
C[C@@](CCn1cc(-c2ccccc2)nn1)(C(=O)NO)S(C)(=O)=O | 2 µg/mL (≈ 5.91 µM) | 4 µg/mL (≈ 11.8 µM) |  | 0.03 µg/mL (≈ 0.0887 µM) | 0.85 nM | 1 µg/mL (≈ 2.96 µM) |  |  |  |  | 
C[C@@](CCn1cc(-c2ccccc2)cn1)(C(=O)NO)S(C)(=O)=O | 1 µg/mL (≈ 2.96 µM) | 2 µg/mL (≈ 5.93 µM) | 1.04 | 0.015 µg/mL (≈ 0.0445 µM) | 1.61 nM | 0.5 µg/mL (≈ 1.48 µM) | 4 µg/mL (≈ 11.9 µM) | 32 µg/mL (≈ 94.8 µM) | > 64 µg/mL | > 256 µg/mL | 0.048
C[C@@](CCc1cc(-c2ccccc2)no1)(C(=O)NO)S(C)(=O)=O | 1 µg/mL (≈ 2.96 µM) | 2 µg/mL (≈ 5.91 µM) | 0.99 | < 0.06 µg/mL | 3.02 nM | 0.5 µg/mL (≈ 1.48 µM) | 2 µg/mL (≈ 5.91 µM) | 1 µg/mL (≈ 2.96 µM) | 4 µg/mL (≈ 11.8 µM) | > 32 µg/mL | 0.013
C[C@@](CCn1cc(-c2ccc(Cl)cc2F)nn1)(C(=O)NO)S(C)(=O)=O | 1 µg/mL (≈ 2.56 µM) | 1 µg/mL (≈ 2.56 µM) | 1.34 | 0.008 µg/mL (≈ 0.0205 µM) | 0.657 nM | 0.5 µg/mL (≈ 1.28 µM) | 1 µg/mL (≈ 2.56 µM) | 1 µg/mL (≈ 2.56 µM) | 2 µg/mL (≈ 5.12 µM) | > 32 µg/mL | 
C[C@@](CCn1cc(-c2ccc(Cl)c(F)c2)nn1)(C(=O)NO)S(C)(=O)=O | 2 µg/mL (≈ 5.12 µM) | 2 µg/mL (≈ 5.12 µM) |  | 0.06 µg/mL (≈ 0.154 µM) | 0.912 nM | 2 µg/mL (≈ 5.12 µM) |  |  |  |  | 
COc1ccc(-c2cn(CC[C@](C)(C(=O)NO)S(C)(=O)=O)nn2)c(F)c1 | 2 µg/mL (≈ 5.18 µM) | 4 µg/mL (≈ 10.4 µM) | 1.36 | 0.06 µg/mL (≈ 0.155 µM) | 1.2 nM | 2 µg/mL (≈ 5.18 µM) | 4 µg/mL (≈ 10.4 µM) | 16 µg/mL (≈ 41.4 µM) | > 32 µg/mL | > 32 µg/mL | 0.085
Cc1ccc(-c2cn(CC[C@](C)(C(=O)NO)S(C)(=O)=O)nn2)cc1 | 4 µg/mL (≈ 11.4 µM) | 8 µg/mL (≈ 22.7 µM) |  | 0.125 µg/mL (≈ 0.355 µM) | 1.39 nM | 2 µg/mL (≈ 5.68 µM) |  |  |  |  | 
C[C@@](CCn1cc(-c2ccc(Cl)c(Cl)c2)nn1)(C(=O)NO)S(C)(=O)=O | 2 µg/mL (≈ 4.91 µM) | 2 µg/mL (≈ 4.91 µM) |  | < 0.06 µg/mL | 1.67 nM | 1 µg/mL (≈ 2.46 µM) |  |  |  |  | 
C[C@@](CCn1cc(-c2ccc(F)c(F)c2)nn1)(C(=O)NO)S(C)(=O)=O | 4 µg/mL (≈ 10.7 µM) | 4 µg/mL (≈ 10.7 µM) |  | 0.06 µg/mL (≈ 0.16 µM) | 1.87 nM | 4 µg/mL (≈ 10.7 µM) |  |  |  |  | 
CC(CCc1cc(-c2cccc(Cl)c2Cl)on1)(C(=O)NO)S(C)(=O)=O (racemic) |  | 2 µg/mL (≈ 4.91 µM) |  | 0.06 µg/mL (≈ 0.147 µM) | 2.66 nM |  |  |  |  |  | 
CC(CCc1cc(-c2cccc(F)c2)on1)(C(=O)NO)S(C)(=O)=O (racemic) |  | 4 µg/mL (≈ 11.2 µM) |  | < 0.06 µg/mL | 6.75 nM |  |  |  |  |  | 
CC(CCc1cc(-c2ccccc2F)on1)(C(=O)NO)S(C)(=O)=O (racemic) | 2 µg/mL (≈ 5.61 µM) | 2 µg/mL (≈ 5.61 µM) |  | 0.06 µg/mL (≈ 0.168 µM) | 8.31 nM | 1 µg/mL (≈ 2.81 µM) |  |  |  |  | 
Cc1ccc(-c2cc(CCC(C)(C(=O)NO)S(C)(=O)=O)on2)cc1 (racemic) | 2 µg/mL (≈ 5.68 µM) | 2 µg/mL (≈ 5.68 µM) |  | < 0.06 µg/mL | 2.93 nM | 1 µg/mL (≈ 2.84 µM) |  |  |  |  | 
CC(CCc1cc(-c2cccc(F)c2F)no1)(C(=O)NO)S(C)(=O)=O (racemic) | 2 µg/mL (≈ 5.34 µM) | 4 µg/mL (≈ 10.7 µM) |  | < 0.06 µg/mL | 6.81 nM | 2 µg/mL (≈ 5.34 µM) |  |  |  |  | 
CC(CCc1cn(-c2ccccc2)nn1)(C(=O)NO)S(C)(=O)=O (racemic) | 16 µg/mL (≈ 47.3 µM) | 32 µg/mL (≈ 94.6 µM) |  | 0.5 µg/mL (≈ 1.48 µM) | 3 nM | 8 µg/mL (≈ 23.6 µM) |  |  |  |  | 
CC(CCc1cnn(-c2ccccc2)c1)(C(=O)NO)S(C)(=O)=O (racemic) | 32 µg/mL (≈ 94.8 µM) | 64 µg/mL (≈ 190 µM) |  | 0.5 µg/mL (≈ 1.48 µM) | 13.5 nM | 8 µg/mL (≈ 23.7 µM) |  |  |  |  | 
CC(CCc1nnc(-c2ccccc2)[nH]1)(C(=O)NO)S(C)(=O)=O (racemic) | > 64 µg/mL | > 64 µg/mL |  | 64 µg/mL (≈ 189 µM) | > 100 nM | > 64 µg/mL |  |  |  |  | 
CC(CCc1nc(-c2ccccc2)no1)(C(=O)NO)S(C)(=O)=O (racemic) | 32 µg/mL (≈ 94.3 µM) | > 64 µg/mL |  | 0.5 µg/mL (≈ 1.47 µM) | > 100 nM | 16 µg/mL (≈ 47.1 µM) |  |  |  |  | 
CC(CCc1cc(-c2ccccc2)n[nH]1)(C(=O)NO)S(C)(=O)=O (racemic) | > 64 µg/mL | > 64 µg/mL |  | 4 µg/mL (≈ 11.9 µM) | > 100 nM | > 64 µg/mL |  |  |  |  | 
CC(CCn1ncc(-c2ccccc2)n1)(C(=O)NO)S(C)(=O)=O (racemic) | 32 µg/mL (≈ 94.6 µM) | 64 µg/mL (≈ 189 µM) |  | 0.5 µg/mL (≈ 1.48 µM) | > 100 nM | 32 µg/mL (≈ 94.6 µM) |  |  |  |  | 
